A selection follows.
Apaf-1 act: human Apaf-1 activation. O14727. Apaf-1 apoptosome caspase-3 activation, DEVD-Rh110 fluorescence; hits give low values. activity change, negative = activation, % at 20 µM. hit rate 0.31% among 330,000. AID 489031;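 active means activity change at or below -40% at 20 µM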
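Schedule: 30 min preincubation, 50 min reaction, room temperature / System: biochemical Apaf-1 apoptosome reconstitution / Medium: 20 mM HEPES pH 7.5 with CHAPS, BSA / Evaluation: Caspase-3 cleavage activity downstream of Apaf-1 activation / Detection: Caspase-3-released Rh110 fluorescence, 540 nm emission, 480 nm excitation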
Rh110 act interf: Rh110 signal interference in Apaf-1 activator counter-screen | shares compounds with Apaf-1 act | fluorescence interference (activity change), % at 20 µM, hits read low | Rh110 fluorescence interference, quenched caspase reaction, Ex480/Em540 | 980 tested, under 10 active;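 active means mean activity change at or below -40% when tested at 20 µM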
Apaf-1 act conf: confirmation of human Apaf-1 activators. AID 504617. hit rate 5% among 980. shares compounds with Apaf-1 act. activity change, negative = activation, % at 20 µM. reconstituted apoptosome caspase-3 activity, DEVD-Rh110 fluorescence; hits give low values;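 active means mean activity change at or below -40%, meaning activation of 40% or more, at 20 µM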
* hit, by the source's call; . = no result given.

SMILES | Apaf-1 act | Rh110 act interf | Apaf-1 act conf
CCN(CC)CCCNC1=C(Cl)C(=O)c2ccccc2C1=O | 50 | . | .
O=C1C(C2=C(O)c3ccccc3C2=O)=Nc2ccccc21 | 66 | . | .
COc1cc2c(cc1NC(=O)C(C)N1CCN(S(=O)(=O)c3ccc(C)c(C)c3)CC1)oc1ccccc12 (stereo not given) | -578* | 14 | 13
CCN1CCN(c2ccc(S(=O)(=O)N3CCCCC3)cc2NC(=O)/C=C/c2ccc(OC(F)F)cc2)CC1 | 52 | . | .
[O-][n+]1c2ccccc2cc2ccccc21 | -386* | -9 | 9
COc1ccc(C(=O)/C=C/C(=O)N(CC(=O)NC2CCCCC2)CC2CCCO2)c(O)c1 (stereo not given) | 49 | . | .

Screens from PubChem BioAssay.
